COUP-TFII inh: inhibitors of human COUP-TFII (NR2F2) | P24468 | HEK293T NGFI-A luciferase reporter, luminescence | inhibition, % at 8.6 µM | hit rate 0.7% among 370,000 | AID 686940;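 active = inhibition above a per-plate cutoff, mean inhibition of test wells between control levels plus 3 SD, cut at about 38% in these data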;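 also: cells cotransfected with COUP-TFII expression vector driving the NGFI-A reporter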
GalR3 antagonist: human GalR3 antagonism | AID 651719 | O60755 | HEK293 GalR3-CNG cAMP membrane potential fluorescence; galR3 body fused to GalR1 C-terminus | hit rate 0.44% among 360,000 | inhibition, % at 3 µM;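 active = inhibition above the screen-wide average plus 3 SD, cut at about 13% in these data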;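 also: forskolin and galanin both at EC90 stimulate the cells; cAMP rise reported by CNG channel membrane potential dye signal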
CHT block: inhibits the human high affinity choline transporter. hit rate 0.86% among 310,000. B-score at 10 µM. Q9GZV3. CHT-expressing cells, membrane potential dye, choline response; active compounds read low;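 active = B-score over 3 SD under the library average, and starting fluorescence ratio not unusually high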;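 also: choline stimulus applied at its EC90 after an EC20 pre-addition; B-score computed on integrated fluorescence ratio after choline addition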
Target sequence (Q9GZV3 whole entry, looked up): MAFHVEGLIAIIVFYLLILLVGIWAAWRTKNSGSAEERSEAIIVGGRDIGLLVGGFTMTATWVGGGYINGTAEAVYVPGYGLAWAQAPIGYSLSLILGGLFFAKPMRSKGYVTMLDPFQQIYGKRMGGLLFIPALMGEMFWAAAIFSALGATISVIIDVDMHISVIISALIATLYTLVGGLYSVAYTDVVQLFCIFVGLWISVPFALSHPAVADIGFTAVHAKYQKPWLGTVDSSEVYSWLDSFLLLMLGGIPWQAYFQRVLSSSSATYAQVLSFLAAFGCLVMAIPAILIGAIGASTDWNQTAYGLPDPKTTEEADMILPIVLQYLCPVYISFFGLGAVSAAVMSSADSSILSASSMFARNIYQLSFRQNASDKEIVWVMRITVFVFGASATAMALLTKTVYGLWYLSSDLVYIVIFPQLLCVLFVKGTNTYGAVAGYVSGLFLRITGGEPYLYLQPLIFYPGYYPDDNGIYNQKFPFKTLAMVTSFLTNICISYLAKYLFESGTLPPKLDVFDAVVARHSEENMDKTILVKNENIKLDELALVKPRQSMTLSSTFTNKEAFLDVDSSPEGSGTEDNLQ
CHT PAM: human CHT allosteric activation; hit rate 0.49% among 310,000; CHT-expressing cells, membrane potential dye, choline EC20; active compounds read high; LV-AA mutant CHT in HEK293 cells; Q9GZV3; B-score at 10 µM; AID 488977;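 active = initial fluorescence not abnormally high and integrated response B-score, plate-corrected, over 3 SD above library mean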
NR2E3 ag-1: agonists of human nuclear receptor NR2E3; Q9Y5X4; GST-NR2E3/biotin-RetCOR TR-FRET, 1536-well; inhibition of corepressor binding, % at 4.78 µM; hit rate 0.12% among 320,000; AID 2300;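 active = percent inhibition above the cutoff of mean plus 3 SD of all tested compounds, set per screening campaign, cut at about 20% in these data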
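Material: NR2E3–RetCOR corepressor complex / Incubation: Compound–protein incubation for 5 h at 4 °C / Dosing: compound at 4.8 µM, single dose / Detection: time-resolved FRET / Benchmarks: high control biotin, low control 0.6% DMSO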
NR2E3 ag-2: agonists of human NR2E3 nuclear receptor | Q9Y5X4 | CHO-S Gal4-NCOR/VP16-NR2E3 two-hybrid, luciferase | inhibition of corepressor binding, % at 3.98 µM | hit rate 0.35% among 360,000;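 active = inhibition above the mean of all tested compounds plus 3 SD, cut at about 70% in these data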;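 also: higher means lower luciferase signal from less NR2E3 corepressor binding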
CHT activ conf: human CHT activation, confirmatory screen; shares compounds with CHT PAM; CHT-expressing cells, membrane potential dye fluorescence (FDSS); % of choline EC20–EC90 response window; HEK293 expressing CHT LV-AA mutant; choline added at its EC20; activation, % at 10 µM; hit rate 91% among 2,500; AID 504833;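 active = primary screen active, with duplicate mean activation above negative control mean plus 3 SD, cut at about 11% in these data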
HEK293 MP dye: activity in parental HEK293 cells lacking CHT; shares compounds with CHT PAM; membrane potential dye fluorescence (FDSS); measured after EC20 choline addition; ratio readout change at 10 µM, hits read low; hit rate 62% among 2,500; AID 623908;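 active = duplicate-averaged ratio beyond 3 SD from buffer wells, up or down, though filed actives are nearly all decreases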
Hits are given with their value; – = inactive; · = not tested or not shown. Compounds with a hit are over-represented: about 2.3% of the library has one in this group of screens.

SMILES	COUP-TFII inh	GalR3 antagonist	CHT block	CHT PAM	NR2E3 ag-1	NR2E3 ag-2	CHT activ conf	HEK293 MP dye
O=C(NCCCn1ccnc1)/C(=C/c1ccccc1)NC(=O)c1ccccc1	–	–	–	–	–	–	·	·
COc1cccc(C(=O)NNC(=O)Cc2ccc(Cl)cc2)c1	–	–	–	–	–	–	·	·
O=C(Cn1nc(-c2ccccc2)c2ccccc21)Oc1ccccc1	–	·	·	·	·	·	·	·
COc1ccc(-c2cc(C(=O)NN3CCOCC3)c3ccccc3n2)cc1OC	–	–	·	·	·	–	·	·
Cc1ccc(S(=O)(=O)Oc2ccccc2/C=N/O)cc1	–	–	–	–	–	–	·	·
Cc1cc(OCC(=O)NCCCn2ccnc2)c2c(C)c(C)c(=O)oc2c1	–	–	–	–	–	–	40.5	-63.9
CCOC(=O)N1CCN(c2ncnc3scc(-c4ccccc4)c23)CC1	–	–	–	9.7	–	–	15	–
O=C(NCCN1C(=O)C2C3C=CC(C3)C2C1=O)c1cc(F)cc(F)c1 (stereo not given)	–	·	·	·	·	·	·	·
Clc1ccc(CSc2nncn2-c2ccccn2)cc1	–	–	–	–	–	–	·	·
Cc1ccc(NC(=O)CSc2nnc(C)n2C2CC2)cc1S(=O)(=O)N1CCOCC1	–	–	·	·	–	–	·	·
Cc1cccc(-c2cccc3c4c([nH]c23)[C@@H]2C[C@H](N(C)C(=O)c3cccc(Cl)c3)[C@H]([C@H](C)O)CN2CC4)c1	–	·	·	·	·	·	·	·
N#Cc1ccc(CSc2nc3sc4c(c3c(=O)n2-c2ccc(Br)cc2)CCCC4)cc1	–	·	·	·	·	·	·	·
Clc1cnc(N/N=C/c2ccncc2)c(Cl)c1	–	–	–	–	–	–	37	-44
Nc1nc(N)c2cc(S(=O)(=O)c3cccc(C(F)(F)F)c3)ccc2n1	–	–	·	·	·	–	·	·
CC1CCN(CCc2nc3cc(NS(=O)(=O)c4ccc(F)cc4)ccc3n2C)CC1	–	–	–	–	–	–	·	·
CN1CCCC1CCNc1ccc2oc3ccccc3c(=O)c2c1 (stereo not given)	–	–	–	–	–	·	·	·
COC(=O)C1CN(Cc2ccc(F)cc2)CCS(=O)(=O)N1Cc1cn(CCOC(C)=O)nn1 (stereo not given)	–	·	·	·	·	·	·	·
C=CCN(CC#CC1=CCCCC1)Cc1ccc(OC)cc1OC	–	·	·	·	·	·	·	·
CC[n+]1c(C)sc2c3ccsc3ccc21	–	–	–	10	–	–	48	-50
CCOC(=O)c1sc2ncnc(N3CCN(c4ccc(OC)cc4)CC3)c2c1C	–	–	–	–	–	–	·	·
CC(=O)OCCCn1c(C)[n+](C)c2cc(Cl)c(Cl)cc21	–	–	–	9.71	–	–	67.3	-61.6
CCOC(=O)[C@]12CCC=C1N(Cc1ccco1)C(=O)[C@H](CC(=O)NCc1ccc(OC)c(OC)c1)C2	–	–	·	·	·	–	·	·
COc1ccccc1N1CCN(c2cc(N3CCCC3)nc(C)n2)CC1	–	–	–	7.5	–	–	54	-48
CCOc1ccc2c(c1)sc(N)[n+]2Cc1cc(C)cc2cccnc12	–	–	–	11	–	–	52	-34
CCOC(=O)c1sc2ncnc(N3CCN(C)CC3)c2c1C	–	–	–	–	–	–	30	-41
SMILES	COUP-TFII inh	GalR3 antagonist	CHT block	CHT PAM	NR2E3 ag-1	NR2E3 ag-2	CHT activ conf	HEK293 MP dye
CCOC(=O)c1c(CNc2ccncc2)n(C)c2cc(Br)c(O)cc12	–	–	–	11	–	–	52	-51
c1ccc(CN(Cc2ccco2)C(c2ccncc2)c2nnnn2C2CCCC2)cc1 (stereo not given)	–	–	–	–	–	–	·	·
COC(=O)c1ccc(N2CCN(C)CC2)c(NC(=O)c2cccnc2)c1	–	–	–	10	–	–	52	-101
Cc1ccc(NC(=O)CCS(=O)(=O)c2ccccc2)c(C)c1	–	·	·	·	·	·	·	·
CCOC(=O)C1CCCN(C(=O)C2CCC(CNS(=O)(=O)c3ccc(NC(C)=O)cc3)CC2)C1 (stereo not given)	–	–	–	–	–	–	–	–
COc1ccc(OC)c(S(=O)(=O)N2CCCCC2C(=O)N2CCN(CCO)CC2)c1 (stereo not given)	–	·	·	·	·	·	·	·
Cc1cc(Oc2ccc(C)c(Cl)c2)nc(SCC(=O)c2ccccc2)n1	–	–	–	7.17	–	–	56.4	–
COc1cccc(CNC(=O)COc2cccc3c2OC(C)(C)C3)c1	–	–	–	–	–	–	·	·
CCc1cc(=O)oc2cc(C)cc(OC(C)C(=O)NC3CCN(Cc4ccccc4)CC3)c12 (stereo not given)	–	–	–	–	–	–	53.5	-45
CCCc1cc(=O)oc2c3c(cc(OCC(=O)N4CCC(C(=O)O)CC4)c12)OC(C)(C)CC3	–	–	·	·	·	–	·	·
COc1cc(OC)cc(C2=NCCN2)c1	–	–	–	–	–	–	35	-43
CCCN(CC(=O)Nc1cc(Cl)ccc1Cl)C(=O)/C=C/c1ccco1	–	–	–	6.8	–	–	31	–
COc1ccc(-c2csc(N(CCCN(C)C)C(=O)c3cccs3)n2)cc1	–	–	–	–	–	–	36.3	-43.4
COc1ccc(-c2noc(CCCC(=O)Nc3ccc(C(N)=O)cc3)n2)cc1OC	–	–	–	–	–	–	·	·
Cc1ccc(-c2cc(-c3nnc(SCC(=O)N4CCOCC4)n3N)[nH]n2)cc1	–	·	·	·	·	·	·	·
CN(C)c1ccnc(Nc2ccccc2)c1C#N	–	–	–	6.3	–	–	52	-35
Cc1ccccc1NC(=O)c1cccc2c1-c1ccccc1C2=O	–	·	·	·	·	·	·	·
CCc1ccc(CN(C)C(=O)CCc2nc3ccccc3n(-c3ccc(OC)cc3)c2=O)cc1	–	–	–	–	–	–	26	–
COc1cccc(CNC2CCC23CCC(C)CC3)c1 (stereo not given)	–	·	·	·	·	·	·	·
C[n+]1cccc(C2C(C#N)=C(N)Oc3c2ccc2ccccc32)c1 (stereo not given)	–	–	–	–	–	–	43	-57
COc1cc(NC(=O)c2cc(Cl)ccc2Cl)ccc1-c1cc2ccccc2oc1=O	–	–	–	–	–	–	·	·
CN1CCCC2(CCCN(Cc3nc(Cc4cccc(C(F)(F)F)c4)no3)C2)C1 (stereo not given)	–	–	–	–	–	–	·	·
Cc1cc(N)c2ccccc2n1	–	–	–	8	–	–	65	-55
CCOc1ccc(-n2c(SC/C=C/c3ccccc3)nnc2-c2ccco2)cc1	–	·	·	·	·	·	·	·
